Results: paper PMC3574227 (Journal of medicinal chemistry, 2013)
pIC50: −log10 of the molar value. Values joined by “and” are separate entries in the source; they are usually repeats but may differ in a detail not shown here. Identical values can stand only once.

Tests used:
[1] = system: human plasma; assay: Prothrombin time; settings: citrated human plasma
How it was run: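 One-stage recalcification PT on a fibrometer. Test compound was made up in citrated pooled normal human plasma and held 30 s at 37 °C. Clotting was then started with prewarmed reconstituted thromboplastin-D. Clotting time was plotted against concentration and fitted to a quadratic trend line, from which the concentration doubling clotting time was taken.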

[2] = system: human plasma; assay: Activated partial thromboplastin time; settings: for concentration required for a 2-fold increase in APTT: citrated human plasma
[3] = target: human factor XIa (Homo sapiens, UniProt P03951); assay: Direct inhibition of FXIa, chromogenic substrate; type: biochemical
[4] = target: bovine chymotrypsin (Bos taurus, UniProt P00766); assay: Chromogenic substrate hydrolysis assay, chymotrypsin; type: biochemical; settings: NI = no inhibition observed up to 1.8 mg/mL
How it was run: (§1)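 Digestive protease counter-screen: bovine trypsin 72.5 ng/mL with S-2222 80 µM, or bovine α-chymotrypsin 500 ng/mL with Spectrozyme CTY 240 µM (in-well levels; substrate chosen from KM). Fractional residual activity was measured spectrophotometrically at six or more serially diluted test compound concentrations, profiled for IC50.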

[5] = system: FXIa Catalytic Domain (FXIa-CD); assay: Michaelis-Menten kinetics of S-2366 hydrolysis by FXIa catalytic domain; type: biochemical, human
[6] = target: T1, human FXIa (Homo sapiens, UniProt P03951); assay: Competitive inhibition of FXIa by 6 in the presence of UFH; type: biochemical
[7] = target: factor IXa (Homo sapiens, UniProt P00740); assay: Chromogenic substrate hydrolysis assay, factor IXa; type: biochemical
How it was run: (§2)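 Chromogenic substrate hydrolysis with human plasma enzymes, substrate level set from its KM. Enzyme and substrate in well: thrombin 6 nM with Spectrozyme TH 50 µM; factor Xa 1.09 nM with Spectrozyme FXa 125 µM; factor XIIa 5 nM with Spectrozyme FXIIa 125 µM; factor IXa 89 nM with Spectrozyme FIXa 850 µM. Residual activity read spectrophotometrically at six or more serial test compound dilutions, then dose–response fitted.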

[8] = target: factor VIIa (Homo sapiens, UniProt P08709); assay: Chromogenic substrate hydrolysis assay, factor VIIa; type: biochemical; settings: NI = no inhibition observed up to 3.7 mg/mL
How it was run: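 Plasma-derived human factor VIIa (8 nM) with 40 nM recombinant tissue factor and Spectrozyme factor VIIa substrate (1000 µM, in well; level chosen from KM). Residual activity was read spectrophotometrically across six or more serially diluted test compound concentrations to build an inhibition profile for IC50.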

[9] = target: T1, human FXIa; assay: Inhibition of FXIa activation of FIX; type: biochemical; settings: 6 at 3 µM, FIX 0.5 µM, after 120 min of incubation
[10] = target: FXIa Wild Type (Homo sapiens, UniProt P03951); assay: Michaelis-Menten kinetics of S-2366 hydrolysis by wild-type FXIa; type: biochemical
[11] = system: human whole blood; assay: Thromboelastography
How it was run: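 Thromboelastography at 37 °C: 200 mM CaCl2 stock placed in cup, then sodium-citrated human whole blood containing test compound or water added to recalcify. The cup oscillated through 4°45′ at 0.1 Hz. R, α, maximum amplitude (MA) and shear elastic modulus G were recorded automatically, with G = 5000 × MA/(100 − MA).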

[12] = target: T2, factor XIIa (Homo sapiens, UniProt P00748); assay: Chromogenic substrate hydrolysis assay, factor XIIa; type: biochemical
T2 sequence (P00748 373-615 limits assumed): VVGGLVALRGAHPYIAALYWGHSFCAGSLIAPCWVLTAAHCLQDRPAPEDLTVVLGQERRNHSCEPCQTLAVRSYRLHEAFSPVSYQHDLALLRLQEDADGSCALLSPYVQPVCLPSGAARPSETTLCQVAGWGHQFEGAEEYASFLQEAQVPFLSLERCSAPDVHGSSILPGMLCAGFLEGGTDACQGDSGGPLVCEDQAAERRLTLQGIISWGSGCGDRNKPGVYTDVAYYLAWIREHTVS
T2 sequence (P00748 20-372 partner limits assumed): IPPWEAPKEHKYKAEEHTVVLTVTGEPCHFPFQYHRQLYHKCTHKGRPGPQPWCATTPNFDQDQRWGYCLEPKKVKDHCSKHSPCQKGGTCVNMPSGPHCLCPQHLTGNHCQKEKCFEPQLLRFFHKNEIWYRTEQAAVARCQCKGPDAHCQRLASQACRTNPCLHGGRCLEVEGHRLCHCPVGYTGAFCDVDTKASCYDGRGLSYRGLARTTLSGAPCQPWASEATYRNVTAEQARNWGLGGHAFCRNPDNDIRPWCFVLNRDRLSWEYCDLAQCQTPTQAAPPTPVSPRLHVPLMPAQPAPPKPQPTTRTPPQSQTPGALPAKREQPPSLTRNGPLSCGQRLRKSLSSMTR
How it was run: as §2

[13] = target: T3, bovine trypsin (Bos taurus, UniProt P00760); assay: Chromogenic substrate hydrolysis assay, trypsin; type: biochemical; settings: NI = no inhibition observed up to 1.8 mg/mL
T3 sequence (P00760 24-246): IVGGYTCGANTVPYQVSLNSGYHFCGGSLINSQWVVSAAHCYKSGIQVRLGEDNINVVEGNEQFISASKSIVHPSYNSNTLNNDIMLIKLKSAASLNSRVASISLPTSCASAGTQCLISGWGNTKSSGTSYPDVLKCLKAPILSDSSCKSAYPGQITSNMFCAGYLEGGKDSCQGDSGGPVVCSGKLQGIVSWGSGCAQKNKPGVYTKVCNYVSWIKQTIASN
How it was run: as §1

[14] = target: thrombin (Homo sapiens, UniProt P00734); assay: Chromogenic substrate hydrolysis assay, thrombin; type: biochemical
How it was run: as §2

[15] = 6 over the concentration range of 0–280 µg/mL

Chain of human factor XIa (P03951 19-387 limits assumed): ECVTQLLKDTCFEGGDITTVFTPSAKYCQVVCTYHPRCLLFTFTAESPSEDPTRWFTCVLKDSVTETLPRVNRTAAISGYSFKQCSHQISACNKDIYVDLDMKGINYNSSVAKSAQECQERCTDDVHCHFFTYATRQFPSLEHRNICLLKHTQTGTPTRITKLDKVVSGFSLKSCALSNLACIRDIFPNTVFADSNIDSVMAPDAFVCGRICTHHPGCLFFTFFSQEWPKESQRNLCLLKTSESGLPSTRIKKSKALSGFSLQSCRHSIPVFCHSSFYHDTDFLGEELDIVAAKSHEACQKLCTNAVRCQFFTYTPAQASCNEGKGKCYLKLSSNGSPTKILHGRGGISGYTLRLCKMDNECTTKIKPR
Chain of human factor XIa (P03951 388-625 limits assumed): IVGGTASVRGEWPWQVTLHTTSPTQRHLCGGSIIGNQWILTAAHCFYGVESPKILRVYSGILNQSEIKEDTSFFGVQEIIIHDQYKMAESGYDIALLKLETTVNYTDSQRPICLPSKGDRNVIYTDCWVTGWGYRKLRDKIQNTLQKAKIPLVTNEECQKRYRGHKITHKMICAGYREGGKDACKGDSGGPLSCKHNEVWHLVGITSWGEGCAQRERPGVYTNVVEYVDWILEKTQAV
Chain of FXIa Wild Type (P03951 19-387 limits assumed): as the sequence (P03951 19-387 limits assumed) above
Chain of FXIa Wild Type (P03951 388-625 limits assumed): as the sequence (P03951 388-625 limits assumed) above
T1 sequence (P03951 19-387 limits assumed): as the sequence (P03951 19-387 limits assumed) above
T1 sequence (P03951 388-625 limits assumed): as the sequence (P03951 388-625 limits assumed) above
Chain of factor VIIa (P08709 213-466 limits assumed): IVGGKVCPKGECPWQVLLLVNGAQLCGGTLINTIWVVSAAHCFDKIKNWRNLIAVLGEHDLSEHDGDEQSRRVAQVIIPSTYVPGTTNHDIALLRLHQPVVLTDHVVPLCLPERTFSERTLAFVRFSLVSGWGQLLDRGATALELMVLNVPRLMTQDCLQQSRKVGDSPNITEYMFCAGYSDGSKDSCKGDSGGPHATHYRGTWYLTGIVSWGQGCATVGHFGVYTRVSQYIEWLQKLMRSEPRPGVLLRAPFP
Chain of factor VIIa (P08709 61-212 limits assumed): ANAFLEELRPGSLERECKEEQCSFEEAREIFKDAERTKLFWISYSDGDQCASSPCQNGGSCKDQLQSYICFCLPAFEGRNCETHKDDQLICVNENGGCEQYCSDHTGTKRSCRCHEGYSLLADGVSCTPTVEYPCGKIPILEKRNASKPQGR
Chain of factor VIIa (P13726 33-295 partner): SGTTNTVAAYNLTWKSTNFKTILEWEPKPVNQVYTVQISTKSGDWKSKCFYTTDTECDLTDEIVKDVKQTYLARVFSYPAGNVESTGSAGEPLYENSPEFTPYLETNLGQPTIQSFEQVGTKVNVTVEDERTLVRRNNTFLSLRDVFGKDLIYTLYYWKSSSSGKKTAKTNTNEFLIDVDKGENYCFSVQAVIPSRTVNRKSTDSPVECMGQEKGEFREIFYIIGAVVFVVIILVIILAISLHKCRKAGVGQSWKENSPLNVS
Chain of factor IXa (P00740 227-461 limits assumed): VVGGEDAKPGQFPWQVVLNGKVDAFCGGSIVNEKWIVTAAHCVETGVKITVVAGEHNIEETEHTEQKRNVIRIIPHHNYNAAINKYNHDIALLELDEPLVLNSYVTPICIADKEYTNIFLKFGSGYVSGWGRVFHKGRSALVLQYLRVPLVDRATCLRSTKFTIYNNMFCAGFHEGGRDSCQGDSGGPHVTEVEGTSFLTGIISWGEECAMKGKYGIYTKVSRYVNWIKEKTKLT
Chain of factor IXa (P00740 47-191 limits assumed): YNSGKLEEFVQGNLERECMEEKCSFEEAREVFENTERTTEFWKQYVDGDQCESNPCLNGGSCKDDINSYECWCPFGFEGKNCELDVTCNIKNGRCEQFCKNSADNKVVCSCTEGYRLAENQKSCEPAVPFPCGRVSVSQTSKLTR

In the case of `COc1cc([C@H]2Oc3cc([C@H]4Oc5cc(OS(=O)(=O)[O-])cc(O)c5C(=O)[C@@H]4OS(=O)(=O)[O-])ccc3O[C@@H]2COS(=O)(=O)[O-])ccc1OS(=O)(=O)[O-].[Na+].[Na+].[Na+].[Na+]` [Molecule 2, sulfated silibinin], the “concentration required for a 2-fold increase in PT” value [1] was “much higher” and the “concentration required for a 2-fold increase in APTT” value [2] was “much higher”.
With `O=C(/C=C/c1ccc(OS(=O)(=O)[O-])c(OS(=O)(=O)[O-])c1)O[C@@H]1C[C@](O)(C(=O)[O-])C[C@@H](OS(=O)(=O)[O-])[C@H]1OS(=O)(=O)[O-].[Na+].[Na+].[Na+].[Na+].[Na+]` [Molecule 4, sulfated chlorogenic acid] the “concentration required for a 2-fold increase in PT” value [1] was “much higher” and the “concentration required for a 2-fold increase in APTT” value [2] was “much higher”.
For `O=C(OC[C@H]1O[C@@H](OC(=O)c2cc(O)c(O)c(O)c2)[C@H](OC(=O)c2cc(O)c(O)c(O)c2)[C@@H](OC(=O)c2cc(O)c(O)c(O)c2)[C@@H]1OC(=O)c1cc(O)c(O)c(O)c1)c1cc(O)c(O)c(O)c1` [Molecule 5, pentagalloyl glucopyranoside, reference compound], the “inhibition of FXIa proteolytic activity” value ([3]; highest concentration tested (300 µM)) was “completely inactive”.
`O=C(OC[C@H]1O[C@@H](OC(=O)c2cc(OS(=O)(=O)[O-])c(O)c(OS(=O)(=O)[O-])c2)[C@H](OC(=O)c2cc(OS(=O)(=O)[O-])c(O)c(OS(=O)(=O)[O-])c2)[C@@H](OC(=O)c2cc(OS(=O)(=O)[O-])c(O)c(OS(=O)(=O)[O-])c2)[C@@H]1OC(=O)c1cc(OS(=O)(=O)[O-])c(O)c(OS(=O)(=O)[O-])c1)c1cc(OS(=O)(=O)[O-])c(O)c(OS(=O)(=O)[O-])c1.[Na+].[Na+].[Na+].[Na+].[Na+].[Na+].[Na+].[Na+].[Na+].[Na+]` [Molecule 6, sulfated pentagalloylglucoside] was tested, and the IC50 [4] was “no inhibition”, the “retention of inhibitory potency with the catalytic domain of FXIa” value [5] was ~ 100% and the “decrease of VMAX” value ([5]; 6 from 0 to 5.0 µg/mL) was ~5 fold. For the same compound, the VMAX ([5]; [6] 0.5 µg/mL) was 53.9 ± 1.4 mAU/min, the pIC50 [3] was 6.21 and the “selectivity for FXIa over other relevant enzymes” value [3] was “at least 200 fold”. For the same compound, the “HS (Hill slope)” value ([3]; S-2366 hydrolysis, pH 7.4, 37 °C) was 1.3 ± 0.1, the pIC50 [6] was 4.80 and the HS ([6]; UFH 0 µM) was 1.3 ± 0.1. It also gave an HS ([6]; UFH 0.13 µM) of 1.4 ± 0.2, an HS ([6]; UFH 3.33 µM) of 1.7 ± 0.2 and an HS ([6]; UFH 33.3 µM) of 4.0 ± 0.9. The HS [7] was 2.2 ± 0.6, the “concentration required for a 2-fold increase in PT” value [1] was 298 µg/mL and the IC50 [8] was “no inhibition”. For the same compound, the “formation of FIXaβ” value [9] was “not detectable”, the VMAX ([10]; [6] 0.005 µg/mL) was 93.7 ± 3.2 mAU/min and the VMAX ([10]; [6] 0.5 µg/mL) was 74.6 ± 2.6 mAU/min. The VMAX ([10]; [6] 2.5 µg/mL) was 56.9 ± 1.5 mAU/min, the VMAX ([10]; [6] 5.0 µg/mL) was 32.3 ± 2.1 mAU/min and the VMAX ([10]; [6] 50.0 µg/mL) was 17.2 mAU/min and 17.2 ± 1.2 mAU/min. For the same compound, the “G (shear elastic modulus strength)” value ([11]; 6 at 20 µg/mL) was 8.2 × 10^3 kDynes/cm^3, the “G (shear elastic modulus strength)” value ([11]; 6 at 135 µg/mL) was 5.0 × 10^3 kDynes/cm^3 and the “G (shear elastic modulus strength)” value ([11]; 6 at 190 µg/mL) was 3.8 × 10^3 kDynes/cm^3. For the same compound, the “G (shear elastic modulus strength)” value ([11]; 6 at 280 µg/mL) was 0.9 × 10^3 kDynes/cm^3, the “reduction of G” value [11, 15] was ~8 fold and the “reduction of MA” value [11, 15] was ~ 4 fold. The HS [12] was 3.0 ± 1.8, the IC50 [13] was “no inhibition” and the ΔY [14] was 83 ± 10. The “less effective than enoxaparin at molar levels” value ([2]; molar basis) was 36 fold.
